Active and inactive are the calls of the source. The calls are words filed in the database; no cut-off is given here.

For test [1], the target named is T1, Replicase polyprotein 1ab (Severe acute respiratory syndrome-related coronavirus, UniProt P0C6X7). The test can be described thus: Inhibition of SARS coronavirus recombinant 3C-like protease expressed in Escherichia coli BL21(DE3) after 30 mins by FRET based assay.
Test [2] deals with Replicase polyprotein 1ab (Severe acute respiratory syndrome-related coronavirus) (UniProt P0C6X7). Description: Inhibition of SARS coronavirus recombinant 3C-like protease expressed in Escherichia coli BL21(DE3) at 100 uM after 18 mins by FRET based assay.
The target in test [3] is T1, Replicase polyprotein 1ab. Description: Inhibition of SARS coronavirus recombinant 3C-like protease expressed in Escherichia coli BL21(DE3) by Lineweaver-Burk plot analysis. Put shortly:
(§1)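 Inhibitor at 0, 20, 30, 40, 50 and 60 μM; substrate at 5, 7.5 and 10 μM. Mode assigned from Lineweaver–Burk and Dixon plots. Km and Ki come from linear regression, with Ki taken from the common x-axis intercept on the Dixon plot.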

Test [4] has as its target Replicase polyprotein 1ab (Severe acute respiratory syndrome-related coronavirus) (UniProt P0C6X7). The test can be described thus: Competitive inhibition of SARS coronavirus recombinant 3C-like protease expressed in Escherichia coli BL21(DE3) by Dixon plot analysis. The essentials: as §1

As usually defined, the IC50 is the concentration that inhibits the measured activity by half. As a reminder, the inhibition is the drop in the measured response relative to a control, in per cent. On to `Cc1nc(C)c(C(=O)C2=C(O)C(=O)N(CCCN3CCOCC3)C2c2cccc([N+](=O)[O-])c2)s1` (stereo not drawn), for which the IC50 in test [1] worked out at 101 µM. Moreover, in test [2], the inhibition came out at 49.1%.
For `COc1cc(/C=N/NC(=O)/C(=C\c2ccccc2)NC(=O)c2ccccc2)cc(OC)c1O`, in that order: 77.1 µM and 56.1%.
`Nc1nc(CSc2nnc(-c3cccc4ccccc34)n2-c2ccccc2)cs1`: the IC50 in test [1] worked out at 58.3 µM. Besides, the inhibition in test [2] amounted to 58.2%.
The Ki is a dissociation constant, usually derived from enzyme kinetics or from competition with a known ligand. `Cc1ccc(C(=O)N/C(=C\c2ccc(-c3cccc([N+](=O)[O-])c3)o2)C(=O)NCCCN(C)C)cc1`: the IC50 in test [1] was 38.6 µM. For the same compound, in test [3], the Ki stood at 9.11 µM. In addition, the inhibition in test [2] came out at 82.6%. Further, the inhibition entry in test [4] was “Active”.
As for `COc1cc(C2C(C(=O)c3ccc(OCC(C)C)cc3C)=C(O)C(=O)N2CCN(C)C)ccc1O` (stereo not drawn), the IC50 in test [1] amounted to 62.8 µM. Further, the inhibition in test [2] came out at 61.4%.
On to `O=C(CSc1ncnc2c1sc1nc(N3CCOCC3)c3c(c12)CCCC3)NCc1ccco1`, for which the IC50 in test [1] is 90.7 µM. In addition, the inhibition in test [2] stood at 53.3%.
`Cc1ccc(C(=O)N/C(=C\c2ccc(-c3ccccc3[N+](=O)[O-])o2)C(=O)NCCCN(C)C)cc1`: the IC50 in test [1] amounted to 41.4 µM. Moreover, the Ki in test [3] was found to be 9.93 µM. Further, in test [2], the inhibition stood at 81.4%. Also, in test [4], the inhibition entry is “Active”.
